These results are taken from ChEMBL document CHEMBL4364321, “Expedient assembly of Oligo-LacNAcs by a sugar nucleotide regeneration system: Finding the role of tandem LacNAc and sialic acid position towards siglec binding” (Eur J Med Chem, 2019).

The source made the active and inactive calls. The calls are words filed in the database; no cut-off is given here.

Assay [1] concerns the target T1, Sialic acid-binding Ig-like lectin 14 (Homo sapiens) (UniProt Q08ET2).
T1 sequence (whole entry): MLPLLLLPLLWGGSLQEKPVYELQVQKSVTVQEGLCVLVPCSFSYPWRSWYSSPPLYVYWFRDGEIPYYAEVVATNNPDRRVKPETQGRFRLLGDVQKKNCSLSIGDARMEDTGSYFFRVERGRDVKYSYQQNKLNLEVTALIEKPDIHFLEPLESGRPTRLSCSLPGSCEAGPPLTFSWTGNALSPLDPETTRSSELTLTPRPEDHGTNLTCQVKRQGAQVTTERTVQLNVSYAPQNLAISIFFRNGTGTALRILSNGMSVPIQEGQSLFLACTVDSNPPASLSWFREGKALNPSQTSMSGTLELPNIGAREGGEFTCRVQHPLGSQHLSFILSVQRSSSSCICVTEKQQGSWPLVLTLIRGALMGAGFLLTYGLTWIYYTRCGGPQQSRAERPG
The assay is described as follows: Binding affinity to recombinant human Fc-fused siglec-14 by fluorescence based glycan microarray analysis. The method, boiled down:
(§1)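 Azidoglycans CuAAC-coupled onto alkyne-modified glass (10% zwitterionic silane mix), five replicate spots each, remaining alkynes capped with azido-ethylene glycol. Slides blocked 0.5 h in 3% BSA/PBS, then probed 1 h at rt with Fc-Siglec (10 µg/mL) premixed 1:1 with Fc-specific anti-human IgG-Cy3 (10 µg/mL) in PBS/0.1% BSA. After PBST washes, Cy3 fluorescence was scanned and averaged over replicates.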

Assay [2] addresses T2, Sialic acid-binding Ig-like lectin 7 (Homo sapiens, UniProt Q9Y286). The assay is described as follows: Binding affinity to recombinant human Fc-fused siglec-7 after 1 hr by fluorescence based glycan microarray analysis. The method, boiled down: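 Surface KD determination on the same glycan microarray. Fc-Siglec-7 was applied at 0.735–588 nM (13 concentrations) for 1 h at rt and washed with PBST, then detected with anti-human IgG-Cy3 (10 µg/mL) for 0.5 h. Fluorescence was plotted against Siglec concentration and fitted to y = Bmax·x/(KD + x).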

In assay [3] the target is T2, Sialic acid-binding Ig-like lectin 7. The assay can be described thus: Binding affinity to recombinant human Fc-fused siglec-7 by fluorescence based glycan microarray analysis. The method, boiled down: as §1
For assay [4] the target is unchanged. The assay is described as follows: Binding affinity to recombinant human Fc-fused siglec-7 expressed in CHO cells measured over 180 secs. The class given is cell-based.
The target of assay [5] is B-cell receptor CD22 (Homo sapiens) (UniProt P20273). The assay is described as follows: Binding affinity to recombinant human Fc-fused siglec-2 by fluorescence based glycan microarray analysis. An outline of the steps: as §1
The target of assay [6] is T3, Sialic acid-binding Ig-like lectin 15 (Homo sapiens) (UniProt Q6ZMC9).
T3 sequence (whole entry): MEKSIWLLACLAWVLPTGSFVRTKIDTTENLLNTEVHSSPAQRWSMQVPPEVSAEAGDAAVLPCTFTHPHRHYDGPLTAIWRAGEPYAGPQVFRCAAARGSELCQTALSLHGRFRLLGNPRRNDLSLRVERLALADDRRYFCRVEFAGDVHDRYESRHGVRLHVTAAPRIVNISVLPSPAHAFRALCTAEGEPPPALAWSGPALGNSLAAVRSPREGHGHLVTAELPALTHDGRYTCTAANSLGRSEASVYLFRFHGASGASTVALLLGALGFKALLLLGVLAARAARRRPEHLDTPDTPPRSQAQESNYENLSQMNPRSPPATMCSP
The assay is described as follows: Binding affinity to recombinant human Fc-fused siglec-15 by fluorescence based glycan microarray analysis. The method, boiled down:
as §1

For assay [7], the target named is Sialic acid-binding Ig-like lectin 9 (Homo sapiens) (UniProt Q9Y336). The assay is described as follows: Binding affinity to recombinant human Fc-fused siglec-9 by fluorescence based glycan microarray analysis. The method, boiled down: as §1
Sequence of Sialic acid-binding Ig-like lectin 9 (Homo sapiens) (Q9Y336 whole entry, the tested form may be a part): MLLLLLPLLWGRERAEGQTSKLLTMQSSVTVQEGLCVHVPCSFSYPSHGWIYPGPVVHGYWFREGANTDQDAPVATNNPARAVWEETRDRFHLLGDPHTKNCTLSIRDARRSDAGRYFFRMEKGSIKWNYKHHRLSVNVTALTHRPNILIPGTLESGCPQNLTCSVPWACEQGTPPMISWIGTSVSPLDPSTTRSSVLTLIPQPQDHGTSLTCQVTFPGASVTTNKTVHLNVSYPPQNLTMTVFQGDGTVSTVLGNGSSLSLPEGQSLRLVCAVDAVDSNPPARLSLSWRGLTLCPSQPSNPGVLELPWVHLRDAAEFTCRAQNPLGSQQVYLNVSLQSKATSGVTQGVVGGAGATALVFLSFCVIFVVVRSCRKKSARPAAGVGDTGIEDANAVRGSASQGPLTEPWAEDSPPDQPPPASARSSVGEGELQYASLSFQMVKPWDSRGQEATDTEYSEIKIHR

Sequence of B-cell receptor CD22 (Homo sapiens) (P20273 whole entry, the tested form may be a part): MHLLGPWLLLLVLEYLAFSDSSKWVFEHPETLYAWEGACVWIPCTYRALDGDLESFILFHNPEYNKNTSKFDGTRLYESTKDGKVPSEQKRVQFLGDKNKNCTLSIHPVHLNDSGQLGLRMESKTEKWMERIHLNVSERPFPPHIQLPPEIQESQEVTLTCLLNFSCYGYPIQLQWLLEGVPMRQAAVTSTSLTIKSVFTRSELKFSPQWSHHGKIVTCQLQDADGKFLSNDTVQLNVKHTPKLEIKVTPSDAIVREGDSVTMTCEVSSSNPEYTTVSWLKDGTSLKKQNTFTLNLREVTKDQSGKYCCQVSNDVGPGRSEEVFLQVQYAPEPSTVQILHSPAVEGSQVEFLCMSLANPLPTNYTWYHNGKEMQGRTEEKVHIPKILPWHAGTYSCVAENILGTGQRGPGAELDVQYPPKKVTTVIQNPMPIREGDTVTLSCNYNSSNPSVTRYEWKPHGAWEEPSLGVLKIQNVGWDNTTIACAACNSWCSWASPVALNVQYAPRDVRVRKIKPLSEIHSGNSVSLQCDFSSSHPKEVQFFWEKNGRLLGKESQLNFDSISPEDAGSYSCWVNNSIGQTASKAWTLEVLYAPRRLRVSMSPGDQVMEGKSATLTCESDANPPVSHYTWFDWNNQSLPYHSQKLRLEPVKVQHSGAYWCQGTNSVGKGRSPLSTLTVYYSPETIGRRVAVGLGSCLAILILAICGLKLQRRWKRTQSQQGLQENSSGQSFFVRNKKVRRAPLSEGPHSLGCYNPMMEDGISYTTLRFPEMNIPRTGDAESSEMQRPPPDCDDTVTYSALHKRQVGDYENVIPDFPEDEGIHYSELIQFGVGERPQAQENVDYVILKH
T2 sequence (Q9Y286 whole entry, the tested form may be a part): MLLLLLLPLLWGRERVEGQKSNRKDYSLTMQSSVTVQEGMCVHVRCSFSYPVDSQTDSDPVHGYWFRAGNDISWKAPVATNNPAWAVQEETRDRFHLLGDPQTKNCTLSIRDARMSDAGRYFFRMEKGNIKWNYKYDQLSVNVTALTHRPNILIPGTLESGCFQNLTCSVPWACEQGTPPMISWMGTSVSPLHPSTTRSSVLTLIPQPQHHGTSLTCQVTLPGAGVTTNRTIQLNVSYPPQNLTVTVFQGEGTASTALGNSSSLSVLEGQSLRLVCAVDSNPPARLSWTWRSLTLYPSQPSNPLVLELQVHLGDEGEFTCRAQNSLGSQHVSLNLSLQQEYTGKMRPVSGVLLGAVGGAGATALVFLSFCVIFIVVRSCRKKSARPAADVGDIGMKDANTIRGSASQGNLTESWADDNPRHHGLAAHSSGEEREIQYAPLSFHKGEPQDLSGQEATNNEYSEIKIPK

Take `CC(=O)N[C@H]1[C@H](OCCCCCCN=[N+]=[N-])O[C@H](CO)[C@@H](O[C@@H]2O[C@H](CO)[C@H](O)[C@H](O[C@]3(C(=O)O)C[C@H](O)[C@@H](NC(C)=O)[C@H]([C@@H](O)[C@@H](CO)O[C@]4(C(=O)O)C[C@H](O)[C@@H](NC(C)=O)[C@H]([C@H](O)[C@H](O)CO)O4)O3)[C@H]2O)[C@@H]1O`: in assay [1], the result was Active. For the same compound, in assay [2], the Kd amounted to 43.3 nM.

`CC(=O)N[C@H]1[C@H](OCCCCCCN=[N+]=[N-])O[C@H](CO)[C@@H](O[C@@H]2O[C@H](CO)[C@H](O)[C@H](O[C@@H]3O[C@H](CO)[C@@H](O[C@@H]4O[C@H](CO)[C@H](O)[C@H](O[C@]5(C(=O)O)C[C@H](O)[C@@H](NC(C)=O)[C@H]([C@@H](O)[C@@H](CO)O[C@]6(C(=O)O)C[C@H](O)[C@@H](NC(C)=O)[C@H]([C@H](O)[C@H](O)CO)O6)O5)[C@H]4O)[C@H](O)[C@H]3NC(C)=O)[C@H]2O)[C@@H]1O`: in assay [3], the outcome was inactive.

Consider `CC(=O)N[C@H]1[C@H]([C@@H](O)[C@@H](CO)O[C@]2(C(=O)O)C[C@H](O)[C@@H](NC(C)=O)[C@H]([C@H](O)[C@H](O)CO)O2)O[C@@](O[C@H]2[C@@H](O)[C@@H](CO)O[C@@H](O[C@H]3[C@H](O)[C@@H](O)[C@H](OCCCCCCN=[N+]=[N-])O[C@@H]3CO)[C@@H]2O)(C(=O)O)C[C@@H]1O`, for which, in assay [1], the outcome was Active. In addition, the values for the Kd in assay [4] and in assay [2] were 60 nM and 32.7 nM, respectively.

For `CC(=O)N[C@H]1[C@H](OCCCCCCN=[N+]=[N-])O[C@H](CO)[C@@H](O[C@@H]2O[C@H](CO)[C@H](O)[C@H](O[C@@H]3O[C@H](CO)[C@@H](O)[C@@H](O[C@@H]4O[C@H](CO[C@]5(C(=O)O)C[C@H](O)[C@@H](NC(C)=O)[C@H]([C@H](O)[C@H](O)CO)O5)[C@H](O)[C@H](O[C@]5(C(=O)O)C[C@H](O)[C@@H](NC(C)=O)[C@H]([C@H](O)[C@H](O)CO)O5)[C@H]4O)[C@H]3NC(C)=O)[C@H]2O)[C@@H]1O`, the result in assay [5] and in assay [6] was inactive.

With `CC(=O)N[C@H]1[C@H](OCCCCCCN=[N+]=[N-])O[C@H](CO)[C@@H](O[C@@H]2O[C@H](CO)[C@H](O)[C@H](O[C@]3(C(=O)O)C[C@H](O)[C@@H](NC(C)=O)[C@H]([C@H](O)[C@H](O)CO)O3)[C@H]2O)[C@@H]1O[C@@H]1O[C@@H](C)[C@@H](O)[C@@H](O)[C@@H]1O`, in assay [7], the result was Active.

`CC(=O)N[C@H]1[C@H]([C@H](O)[C@H](O)CO)O[C@@](OC[C@H]2O[C@@H](O[C@H]3[C@H](O)[C@@H](O)[C@H](OCCCCCCN=[N+]=[N-])O[C@@H]3CO)[C@H](O)[C@@H](O[C@]3(C(=O)O)C[C@H](O)[C@@H](NC(C)=O)[C@H]([C@H](O)[C@H](O)CO)O3)[C@H]2O)(C(=O)O)C[C@@H]1O`: the result in assay [1], in assay [3] and in assay [6] was Active. Besides, the outcome in assay [5] was inactive. Besides, the Kd in assay [2] turned out to be 26.8 nM.

Turning to `CC(=O)N[C@H]1[C@H]([C@H](O)[C@H](O)CO)O[C@@](OC[C@H]2O[C@@H](O[C@H]3[C@H](O)[C@@H](O)[C@H](OCCCCCCN=[N+]=[N-])O[C@@H]3CO)[C@H](O)[C@@H](O)[C@H]2O)(C(=O)O)C[C@@H]1O`, the outcome in assay [7], in assay [3] and in assay [5] was Active.

As to `CC(=O)N[C@H]1[C@H](OCCCCCCN=[N+]=[N-])O[C@H](CO)[C@@H](O[C@@H]2O[C@H](CO[C@]3(C(=O)O)C[C@H](O)[C@@H](NC(C)=O)[C@H]([C@H](O)[C@H](O)CO)O3)[C@H](O)[C@H](O[C@@H]3O[C@H](CO)[C@@H](O)[C@H](O)[C@H]3NC(C)=O)[C@H]2O)[C@@H]1O`, in assay [7], the result was Active. In addition, in assay [5], the result was inactive.

`CC(=O)N[C@H]1[C@H]([C@@H](O)[C@@H](CO)O[C@]2(C(=O)O)C[C@H](O)[C@@H](NC(C)=O)[C@H]([C@@H](O)[C@@H](CO)O[C@]3(C(=O)O)C[C@H](O)[C@@H](NC(C)=O)[C@H]([C@H](O)[C@H](O)CO)O3)O2)O[C@@](O[C@H]2[C@@H](O)[C@@H](CO)O[C@@H](O[C@H]3[C@H](O)[C@@H](O)[C@H](OCCCCCCN=[N+]=[N-])O[C@@H]3CO)[C@@H]2O)(C(=O)O)C[C@@H]1O`: in assay [2], the Kd is 48.7 nM.

For the compound `CC(=O)N[C@H]1[C@H](OCCCCCCN=[N+]=[N-])O[C@H](CO)[C@@H](O[C@@H]2O[C@H](CO)[C@H](O)[C@H](O[C@]3(C(=O)O)C[C@H](O)[C@@H](NC(C)=O)[C@H]([C@@H](O)[C@@H](CO)O[C@]4(C(=O)O)C[C@H](O)[C@@H](NC(C)=O)[C@H]([C@@H](O)[C@@H](CO)O[C@]5(C(=O)O)C[C@H](O)[C@@H](NC(C)=O)[C@H]([C@H](O)[C@H](O)CO)O5)O4)O3)[C@H]2O)[C@@H]1O`, the dissociation constant Kd in assay [2] was 54.1 nM.

Turning to `CC(=O)N[C@H]1[C@H](OCCCCCCN=[N+]=[N-])O[C@H](CO)[C@@H](O[C@@H]2O[C@H](CO)[C@H](O)[C@H](O[C@@H]3O[C@H](CO)[C@@H](O)[C@@H](O[C@@H]4O[C@H](CO)[C@H](O)[C@H](O[C@@H]5O[C@H](CO)[C@@H](O)[C@@H](O[C@@H]6O[C@H](CO[C@]7(C(=O)O)C[C@H](O)[C@@H](NC(C)=O)[C@H]([C@H](O)[C@H](O)CO)O7)[C@H](O)[C@H](O)[C@H]6O)[C@H]5NC(C)=O)[C@H]4O)[C@H]3NC(C)=O)[C@H]2O)[C@@H]1O`, the result in assay [7] and in assay [5] was Active. In addition, in assay [3], the outcome was inactive.

Consider `CC(=O)N[C@H]1[C@H](OCCCCCCN=[N+]=[N-])O[C@H](CO)[C@@H](O[C@@H]2O[C@H](CO[C@]3(C(=O)O)C[C@H](O)[C@@H](NC(C)=O)[C@H]([C@H](O)[C@H](O)CO)O3)[C@H](O)[C@H](O[C@]3(C(=O)O)C[C@H](O)[C@@H](NC(C)=O)[C@H]([C@H](O)[C@H](O)CO)O3)[C@H]2O)[C@@H]1O`, for which the result in assay [1], in assay [7], in assay [3] and in assay [6] was Active. Moreover, the outcome in assay [5] was inactive. Besides, in assay [2], the equilibrium dissociation constant (Kd) was 38.7 nM.

Consider `CC(=O)N[C@H]1[C@H](OCCCCCCN=[N+]=[N-])O[C@H](CO)[C@@H](O[C@@H]2O[C@H](CO)[C@H](O)[C@H](O[C@]3(C(=O)O)C[C@H](O)[C@@H](NC(C)=O)[C@H]([C@H](O)[C@H](O)CO)O3)[C@H]2O)[C@@H]1O`, for which the result in assay [1] and in assay [7] was Active. In addition, the outcome in assay [3] was inactive.

As to `CC(=O)N[C@H]1[C@H](OCCCCCCN=[N+]=[N-])O[C@H](CO)[C@@H](O[C@@H]2O[C@H](CO)[C@H](O)[C@H](O[C@@H]3O[C@H](CO)[C@@H](O)[C@@H](O[C@@H]4O[C@H](CO[C@]5(C(=O)O)C[C@H](O)[C@@H](NC(C)=O)[C@H]([C@H](O)[C@H](O)CO)O5)[C@H](O)[C@H](O)[C@H]4O)[C@H]3NC(C)=O)[C@H]2O)[C@@H]1O`, the result in assay [7] and in assay [5] was Active. In assay [3], the outcome was inactive.

Regarding `CC(=O)N[C@H]1[C@H]([C@H](O)[C@H](O)CO)O[C@@](O[C@H]2[C@@H](O)[C@@H](CO)O[C@@H](O[C@H]3[C@H](O)[C@@H](O)[C@H](OCCCCCCN=[N+]=[N-])O[C@@H]3CO)[C@@H]2O)(C(=O)O)C[C@@H]1O`, in assay [7], the outcome was Active. Further, the outcome in assay [3] was inactive.
